T cruzi growth-1: blocks T. cruzi growth in NIH3T3 culture. T. cruzi beta-gal in NIH3T3, GalScreen luminescence, 90 h. inhibition, % at 8.34 µM. 77,000 tested, 5.9% active. AID 624255;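 active means mean inhibition above about 93%, with at least 55% of replicates each passing it, limit read from the data, passing the limit was not always enough; inconclusive means only one of those two conditions holds; inactive means neither condition holds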
IDH1 R132H inh: IDH1 R132H (human) inhibition; O75874; IDH1 R132H reductase, diaphorase/resazurin fluorescence, 60 min; inhibition, % at 10 µM; 70,000 tested, 0.18% active; AID 624101; in the data active means inhibition above about 34%; inconclusive means no clear call, values can overlap the other calls; inactive means below about 11%;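 further: 0% = DMSO and 100% = no enzyme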
Target sequence (O75874 whole entry R132H): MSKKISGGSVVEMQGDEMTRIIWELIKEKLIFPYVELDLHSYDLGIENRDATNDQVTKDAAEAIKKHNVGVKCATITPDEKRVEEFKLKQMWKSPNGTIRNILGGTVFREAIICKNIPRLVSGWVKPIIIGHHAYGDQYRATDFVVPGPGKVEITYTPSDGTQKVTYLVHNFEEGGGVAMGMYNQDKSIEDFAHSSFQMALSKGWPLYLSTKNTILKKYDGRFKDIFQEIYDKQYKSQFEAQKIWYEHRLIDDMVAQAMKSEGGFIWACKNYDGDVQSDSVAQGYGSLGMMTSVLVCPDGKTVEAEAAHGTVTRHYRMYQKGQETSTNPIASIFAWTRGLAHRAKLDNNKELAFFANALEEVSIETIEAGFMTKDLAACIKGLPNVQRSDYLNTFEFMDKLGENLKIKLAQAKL
Pf Dd2 inh: blocks growth of Plasmodium falciparum Dd2 parasites. P. falciparum Dd2 growth, SYBR Green, 72 h; hits give low values. activity change, % at 10 µM. 94,000 tested, 2.3% active; in the data active means activity change below about -80%; inconclusive means no clear call, values can overlap the other calls
GASC1 inh: blocks human GASC-1 (KDM4C) demethylase activity; inhibition, % at 12.5 µM; 96,000 tested, 0.15% active; GST-KDM4C 2-372, H3K9me3 peptide, LANCE TR-FRET;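 active means mean replicate inhibition above about 25%, with at least 55% of replicates also reaching it, limit read from the data, passing the limit was not always enough; inconclusive means only one of those two conditions met; inactive means neither condition met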
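Assay system: GST-GASC-1 enzyme fragment 2-372 | Amount: 10 nM enzyme | Medium: HEPES buffer, pH 7.5, plus ascorbate | Reagent: H3K9me3 peptide substrate, Fe(II), 2-oxoglutarate | Doses: Single-point compound screen | Incubation: 30 min demethylation and 1 h detection at room temperature | Measured by: LANCE TR-FRET, excitation 340 nm, emissions 618 and 671 nm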
T cruzi growth-2: Trypanosoma cruzi proliferation inhibition. shares compounds with T cruzi growth-1. T. cruzi beta-gal in NIH3T3, GalScreen luminescence, 90 h. inhibition, % at 8.35 µM. 5,600 tested, 72% active;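 active means mean replicate inhibition above about 95% and at least 55% of replicates individually reaching it, limit read from the data; inconclusive means only one of the two criteria is met; inactive means neither criterion is met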
T cruzi growth-3: Trypanosoma cruzi proliferation inhibition | shares compounds with T cruzi growth-1 | T. cruzi beta-gal in NIH3T3, GalScreen luminescence, 90 h | inhibition, % at 2.09 µM | 5,600 tested, 21% active;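 active means mean inhibition above about 95%, with at least 55% of replicates also reaching it, limit read from the data; inconclusive means meets just one of the two conditions; inactive means meets neither condition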;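 further: plate controls were neutral control median for no effect and positive control median for full effect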
NIH3T3 tox: NIH/3T3 (mouse) viability loss. shares compounds with T cruzi growth-1. NIH/3T3 viability, CellTiter-Glo ATP luminescence, 90 h. 5,600 tested, 14% active. cytotoxicity (signal decrease), % at 8.35 µM;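 active means mean signal decrease across replicates above about 35% based on untreated-well scatter, with enough replicates individually passing, limit read from the data; inconclusive means no rule stated though some were filed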;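 further: 0% = median of neutral control wells and 100% = median of positive control wells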
3T3 cytotox 2: kills mouse NIH/3T3 fibroblasts; shares compounds with T cruzi growth-1; NIH/3T3 viability, CellTiter-Glo ATP luminescence, 90 h; inhibition, % at 24.9 µM; 5,600 tested, 56% active;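 active means mean loss of cell viability signal at or above a set limit, and enough replicates individually reaching it; inconclusive means meets only the mean limit or only the replicate share; inactive means meets neither condition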;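 further: 0% = median of neutral control wells and 100% = median of positive control wells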
* hit, by the source's call; ? = inconclusive; . = not tested or not shown. A selection: hits, their analogues and other compounds. The true share with any hit is near 5.8%.

SMILES	T cruzi growth-1	IDH1 R132H inh	Pf Dd2 inh	GASC1 inh	T cruzi growth-2	T cruzi growth-3	NIH3T3 tox	3T3 cytotox 2
Cc1ccccc1-c1ccc(C2[C@@H]3CN(C(=O)C4CCC4)C[C@H]2N3)cc1 (stereo not given in full)	.	.	12	.	.	.	.	.
Cc1[nH]c2ccccc2c1C(=O)CSc1ncnc2sc(C)c(C)c12	.	0	.	.	.	.	.	.
CCCNC(=O)N(C)C[C@H]1Oc2cc(C#Cc3cccc(F)c3)ccc2S(=O)(=O)N([C@@H](C)CO)C[C@H]1C	114*	1	-34	?	102*	105*	34	51*
O=C(NCc1ccc(F)cc1)[C@@H]1[C@@H](CO)[C@@H]2Cn3c(cccc3=O)[C@H]1N2	?	.	8	-3	-31	-25	-19	-13
CN(C)CC(=O)N1CCCCN2[C@@H](CO)[C@H](c3ccc(/C=C/c4ccccc4)cc3)[C@@H]2C1	97*	.	-64	-1	?	102*	117*	102*
O=C(Nc1cc(Cl)cc(Cl)c1)N[C@H]1CC[C@H](CCNS(=O)(=O)c2cccc(F)c2)O[C@@H]1CO	112*	0	3	0	108*	7	16	97*
C[C@@H]1CN([C@H](C)CO)S(=O)(=O)c2ccc(-c3ccncc3)cc2O[C@H]1CN(C)C(=O)c1ccc2c(c1)OCO2	105*	0	-62	2	101*	91	29	44*
CCC(=O)N1CCCCN2[C@H](C1)[C@@H](c1ccc(-c3cccnc3)cc1)[C@@H]2CO	-26	.	-25	0	.	.	.	.
C[C@H](CO)N1C[C@H](C)[C@H](CN(C)Cc2ccc(C(F)(F)F)cc2)Oc2ccc(NC(=O)Nc3cccc4ccccc34)cc2C1=O	49	-2	8	8	.	.	.	.
C[C@H](CO)N1C[C@H](C)[C@@H](CN(C)Cc2ccc(Cl)c(Cl)c2)OCCCC[C@H](C)Oc2ccc(NC(=O)Nc3cccc4ccccc34)cc2C1=O	122*	.	-4	-1	111*	106*	24	16
CNC[C@@H]1Oc2ncc(C#CCC3CCCC3)cc2C(=O)N([C@H](C)CO)C[C@H]1C	?	-1	-52	0	109*	?	-2	106*
COc1ccc(NC(=O)Nc2ccc3c(c2)C(=O)N([C@H](C)CO)C[C@@H](C)[C@@H](CN(C)S(=O)(=O)c2ccc(OC)cc2)O3)cc1	16	-1	24	3	.	.	.	.
CC(C)NC(=O)N1CCCCN2[C@H](CO)[C@H](c3ccc(C#Cc4ccccc4)cc3)[C@H]2C1	107*	.	-10	-1	106*	105*	41*	107*
CC(C)C#Cc1ccc([C@H]2[C@@H](C#N)N(C(=O)c3ccccn3)[C@@H]2CO)cc1	?	.	-22	2	104*	102*	9	5
COCC#Cc1cnc2c(c1)C(=O)N([C@@H](C)CO)C[C@@H](C)[C@H](CN(C)C(=O)C1CC1)O2	112*	.	34	-1	39	2	24	?
C[C@@H]1CCCCO[C@@H](CN(C)Cc2ccc(Cl)c(Cl)c2)[C@@H](C)CN([C@@H](C)CO)C(=O)c2cc(NC(=O)Nc3ccccc3)ccc2O1	73	.	-39	0	.	.	.	.
CCCC(=O)N1CC2(C1)CN(C(=O)Nc1c(C)noc1C)[C@@H](CO)c1c2c2ccc(OC)cc2n1C	.	.	14	1	.	.	.	.
C[C@H](CO)N1C[C@H](C)[C@H](CN(C)C(=O)Cc2ccccc2)Oc2cc(C#Cc3ccccc3F)ccc2S1(=O)=O	127*	-1	-25	2	95*	74	21	?
COc1cccc(-c2ccc([C@@H]3[C@@H](CO)N4CCCCN(S(=O)(=O)c5cccs5)C[C@@H]34)cc2)c1	97*	.	35	-2	60	-3	21	25*
NCC[C@@H]1CC[C@@H](NC(=O)C2CCCCC2)[C@@H](CO)O1	.	0	16	-4	.	.	.	.
CCNC(=O)[C@@H]1[C@@H](CO)[C@@H]2Cn3c(ccc(-c4cccc(C(=O)N(C)C)c4)c3=O)[C@H]1N2	.	.	14	-2	.	.	.	.

Assay outcomes from PubChem.
